Data on one molecule can be found in ChEMBL document CHEMBL4376814, “Novel cyclin-dependent kinase 9 (CDK9) inhibitor with suppression of cancer stemness activity against non-small-cell lung cancer” (Eur J Med Chem, 2019).

The structures appear in SMILES notation. Activity calls are given as the source filed them. The rule behind the calls is not given here.

Test [1] has as its target CDK9/cyclin T1 (Homo sapiens) (UniProt O60563+P50750). As to the kind of experiment: Inhibition of recombinant full-length human CDK9/cyclinT1 at 1 uM using KTFCGTPEYLAPEVRREPRILSEEEQEMFRDFDYIADWC peptide as substrate measured after 40 mins in presence of [gamma33P]ATP by scintillation counting method relative to control. It counts as protein-complex assay. In short, it runs like this: (§1)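 Percent inhibition of kinase activity at a single compound concentration, measured by the outsourced Eurofins KinaseProfiler panel. Values are the mean of two independent experiments.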

Test [2] relates to NCI-H1299. The experiment in a line: Antiproliferative activity against human H1299 cells assessed as inhibition of cell viability at 10 uM after 72 hrs by CCK-8 assay relative to control. Type of test: functional. As to conditions: NCI-H1299, 72 h. In short, it runs like this: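 Single-concentration viability screen using CCK-8. Cells were seeded at 3000/well and treated for 72 h. A450 read after 1-4 h with reagent. Percent inhibition calculated against untreated control and blank wells as (Ac−As)/(Ac−Ab)×100%.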
(In general: Tetrazolium assays rely on reduction of a dye to a coloured formazan, in cell work by metabolically active cells.)

In another test the test system is MCF7. As to the kind of experiment: Antiproliferative activity against human MCF7 cells assessed as inhibition of cell viability after 72 hrs by CCK-8 assay. Type of test: functional, cell-based. Conditions: MCF7, 72 h. In short, it runs like this: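 Cells kept at 37 °C, 5% CO2 in DMEM or RPMI-1640 with 10% FBS and 1% penicillin/streptomycin, then seeded at 3000 cells/well (adherent) or 10,000 cells/well (suspension). Exposed to a range of concentrations for 72 h. CCK-8 added for 1-4 h before reading A450. […] Three independent experiments.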

For test [3], the system named is A549. The experiment in a line: Induction of apoptosis in human A549 cells assessed as late apoptotic cells at 0.5 uM after 48 hrs by AnnexinV-FITC/PI staining-based flow cytometric analysis (reference value: 7.66%). Type of test: functional.
The test system of test [4] is NCI-H1299. The experiment in a line: Induction of apoptosis in human H1299 cells assessed as early apoptotic cells at 0.25 uM after 48 hrs by AnnexinV-FITC/PI staining-based flow cytometric analysis (reference value: 0.248%). It counts as functional. In general terms: In flow cytometry, cells or beads pass a laser one at a time.
The test system of test [5] is NCI-H1299. As to the kind of experiment: Inhibition of tumorsphere formation in human H1299 cells assessed as reduction in side population ratio by PI/Hoechst 33342 staining based flow cytometry. It counts as functional, cell-based.
For test [6], the system named is A549. The experiment in a line: Downregulation of OCT4 in human A549 cells at 0.25 to 1 uM by Western blot analysis. It counts as functional, cell-based. (In general: Immunoblotting shows a protein as a band on a membrane.)
Test [7] has as its target Aurora kinase B (Homo sapiens) (UniProt Q96GD4). As to the kind of experiment: Inhibition of recombinant full-length human AURKB at 1 uM using AKRRRLSSLRA as substrate measured after 40 mins in presence of [gamma33P]ATP by scintillation counting method relative to control.
The target in test [8] is Serine/threonine-protein kinase PAK 5 (Homo sapiens) (UniProt Q9P286). As to the kind of experiment: Inhibition of recombinant human PAK5 (425 to end residues) at 1 uM using RRRLSFAEPG as substrate measured after 40 mins in presence of [gamma33P]ATP by scintillation counting method relative to control.
In test [9] the target is Serine/threonine-protein kinase MARK2 (Homo sapiens) (UniProt Q7KZI7). As to the kind of experiment: Inhibition of recombinant full-length human PAR1Balpha at 1 uM using KKKVSRSGLYRSPSMPENLNRPR as substrate measured after 40 mins in presence of [gamma33P]ATP by scintillation counting method relative to control.
In test [10] the target is [Pyruvate dehydrogenase (acetyl-transferring)] kinase isozyme 2, mitochondrial (Homo sapiens) (UniProt Q15119). As to the kind of experiment: Inhibition of human PDHK2 at 1 uM by radiometric method relative to control. In short, it runs like this:
as §1

Test [11] has as its target Serine/threonine-protein kinase PLK3 (Homo sapiens) (UniProt Q9H4B4). The experiment in a line: Inhibition of recombinant human Plk3 (19 to 301 residues) at 1 uM using casein as substrate measured after 40 mins in presence of [gamma33P]ATP by scintillation counting method relative to control. The method, boiled down:
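Single-point inhibition at 1 µM was measured in the Eurofins KinaseProfiler panel. Values are the mean of two independent experiments.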

In test [12] the test system is Serine/threonine-protein kinase Sgk2 (Homo sapiens), Q9HBY8 [S416D]. The experiment in a line: Inhibition of recombinant human SGK2 S416D mutant (54 to end residues) at 1 uM using GRPRTSSFAEGKK as substrate measured after 40 mins in presence of [gamma33P]ATP by scintillation counting method relative to control.
Test [13] deals with Fibroblast growth factor receptor 4 (Homo sapiens) (UniProt P22455). The experiment in a line: Inhibition of recombinant human FGFR4 (442 to 755 residues) at 1 uM using poly(Glu, Tyr) 4:1 as substrate measured after 40 mins in presence of [gamma33P]ATP by scintillation counting method relative to control.
Test [14] has as its system Macrophage colony-stimulating factor 1 receptor (Homo sapiens), P07333 [Y969C]. As to the kind of experiment: Inhibition of recombinant human Fms (538 to end residues) Y969C mutant at 1 uM using EEEEYEEEEEEYYIIEEEEEEYEEEEEEYYEEEEEEKKKK as substrate measured after 40 mins in presence of [gamma33P]ATP by scintillation counting method relative to control.
Test [15] addresses Serine/threonine-protein kinase tousled-like 1 (Homo sapiens) (UniProt Q9UKI8). As to the kind of experiment: Inhibition of recombinant full-length human TLK1 at 1 uM using casein as substrate measured after 40 mins in presence of [gamma33P]ATP by scintillation counting method relative to control.
Test [16] deals with Testis-specific serine/threonine-protein kinase 1 (Homo sapiens) (UniProt Q9BXA7). The experiment in a line: Inhibition of recombinant full-length human TSSK1 at 1 uM using KKKVSRSGLYRSPSMPENLNRPR as substrate measured after 40 mins in presence of [gamma33P]ATP by scintillation counting method relative to control.
Test [17] deals with LIM domain kinase 2 (Homo sapiens) (UniProt P53671). The experiment in a line: Inhibition of recombinant human LIMK2 at 1 uM by radiometric method relative to control.
Test [18] concerns the target Tyrosine-protein kinase Lyn (Homo sapiens) (UniProt P07948). The experiment in a line: Inhibition of recombinant full-length human LYN at 1 uM using poly(Glu, Tyr) 4:1 as substrate measured after 40 mins in presence of [gamma33P]ATP by scintillation counting method relative to control.
In test [19] the target is Leucine-rich repeat serine/threonine-protein kinase 2 (Homo sapiens) (UniProt Q5S007). The experiment in a line: Inhibition of recombinant human LRRK2 (970 to end residues) at 1 uM using RLGRDKYKTLRQIRQ as substrate measured after 40 mins in presence of [gamma33P]ATP by scintillation counting method relative to control.
In test [20] the target is DNA-dependent protein kinase catalytic subunit (Homo sapiens) (UniProt P78527). As to the kind of experiment: Inhibition of recombinant full-length human DNA-PK at 1 uM using GST-cMyc-p53 as substrate measured after 40 mins by fluorescence assay relative to control.
For test [21], the target named is Cyclin-dependent kinase 9 (Homo sapiens) (UniProt P50750). Conditions: 0.25 uM.
Test [22] deals with 3-phosphoinositide-dependent protein kinase 1 (Homo sapiens) (UniProt O15530). The experiment in a line: Inhibition of recombinant human PDK1 (52 to end residues) at 1 uM using PDKtide as substrate measured after 40 mins in presence of [gamma33P]ATP by scintillation counting method relative to control.
3-phosphoinositide-dependent protein kinase 1 (Homo sapiens), sequence (O15530 whole entry, looked up): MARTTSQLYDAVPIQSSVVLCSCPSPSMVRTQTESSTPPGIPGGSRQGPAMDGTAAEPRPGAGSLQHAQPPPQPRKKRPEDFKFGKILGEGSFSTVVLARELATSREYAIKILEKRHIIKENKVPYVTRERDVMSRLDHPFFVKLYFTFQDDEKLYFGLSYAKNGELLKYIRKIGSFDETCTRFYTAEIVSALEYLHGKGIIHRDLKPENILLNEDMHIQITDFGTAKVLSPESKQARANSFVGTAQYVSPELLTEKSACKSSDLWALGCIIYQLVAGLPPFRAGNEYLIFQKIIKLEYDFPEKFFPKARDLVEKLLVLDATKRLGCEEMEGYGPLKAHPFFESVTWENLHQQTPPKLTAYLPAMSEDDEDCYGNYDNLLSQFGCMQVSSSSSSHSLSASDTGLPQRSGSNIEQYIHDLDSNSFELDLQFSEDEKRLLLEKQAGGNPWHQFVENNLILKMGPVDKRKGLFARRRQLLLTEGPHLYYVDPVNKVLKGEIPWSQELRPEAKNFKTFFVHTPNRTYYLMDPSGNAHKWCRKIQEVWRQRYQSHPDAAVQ

Serine/threonine-protein kinase PAK 5 (Homo sapiens), sequence (Q9P286 whole entry, looked up): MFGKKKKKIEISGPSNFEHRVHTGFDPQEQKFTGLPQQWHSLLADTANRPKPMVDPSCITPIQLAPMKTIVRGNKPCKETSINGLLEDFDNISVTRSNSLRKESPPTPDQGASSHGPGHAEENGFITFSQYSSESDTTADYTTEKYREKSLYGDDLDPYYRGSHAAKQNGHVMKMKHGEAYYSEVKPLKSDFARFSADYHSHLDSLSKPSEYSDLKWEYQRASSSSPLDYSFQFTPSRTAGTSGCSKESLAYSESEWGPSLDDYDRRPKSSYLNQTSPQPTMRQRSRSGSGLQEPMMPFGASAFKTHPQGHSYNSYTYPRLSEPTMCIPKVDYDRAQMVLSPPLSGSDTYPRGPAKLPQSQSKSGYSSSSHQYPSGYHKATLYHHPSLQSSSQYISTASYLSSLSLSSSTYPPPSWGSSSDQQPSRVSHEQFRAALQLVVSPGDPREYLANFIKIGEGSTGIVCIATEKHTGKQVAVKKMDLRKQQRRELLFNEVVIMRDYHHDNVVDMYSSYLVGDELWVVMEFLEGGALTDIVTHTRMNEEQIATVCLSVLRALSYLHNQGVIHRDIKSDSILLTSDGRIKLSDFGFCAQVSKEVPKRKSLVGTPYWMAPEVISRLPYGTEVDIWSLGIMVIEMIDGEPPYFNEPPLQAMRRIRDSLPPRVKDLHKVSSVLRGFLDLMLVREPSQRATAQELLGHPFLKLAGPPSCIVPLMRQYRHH
Cyclin-dependent kinase 9 (Homo sapiens), sequence (P50750 whole entry): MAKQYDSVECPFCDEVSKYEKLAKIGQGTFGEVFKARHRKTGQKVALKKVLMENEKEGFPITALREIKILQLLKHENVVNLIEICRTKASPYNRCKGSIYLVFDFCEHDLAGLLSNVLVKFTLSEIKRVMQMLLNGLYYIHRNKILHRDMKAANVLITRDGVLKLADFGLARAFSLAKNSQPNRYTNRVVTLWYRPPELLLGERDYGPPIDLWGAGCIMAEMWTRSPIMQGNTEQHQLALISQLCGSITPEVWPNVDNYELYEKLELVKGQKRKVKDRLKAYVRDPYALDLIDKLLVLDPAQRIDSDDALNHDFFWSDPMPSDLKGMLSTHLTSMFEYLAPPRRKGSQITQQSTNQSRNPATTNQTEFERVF
Serine/threonine-protein kinase MARK2 (Homo sapiens), sequence (Q7KZI7 whole entry): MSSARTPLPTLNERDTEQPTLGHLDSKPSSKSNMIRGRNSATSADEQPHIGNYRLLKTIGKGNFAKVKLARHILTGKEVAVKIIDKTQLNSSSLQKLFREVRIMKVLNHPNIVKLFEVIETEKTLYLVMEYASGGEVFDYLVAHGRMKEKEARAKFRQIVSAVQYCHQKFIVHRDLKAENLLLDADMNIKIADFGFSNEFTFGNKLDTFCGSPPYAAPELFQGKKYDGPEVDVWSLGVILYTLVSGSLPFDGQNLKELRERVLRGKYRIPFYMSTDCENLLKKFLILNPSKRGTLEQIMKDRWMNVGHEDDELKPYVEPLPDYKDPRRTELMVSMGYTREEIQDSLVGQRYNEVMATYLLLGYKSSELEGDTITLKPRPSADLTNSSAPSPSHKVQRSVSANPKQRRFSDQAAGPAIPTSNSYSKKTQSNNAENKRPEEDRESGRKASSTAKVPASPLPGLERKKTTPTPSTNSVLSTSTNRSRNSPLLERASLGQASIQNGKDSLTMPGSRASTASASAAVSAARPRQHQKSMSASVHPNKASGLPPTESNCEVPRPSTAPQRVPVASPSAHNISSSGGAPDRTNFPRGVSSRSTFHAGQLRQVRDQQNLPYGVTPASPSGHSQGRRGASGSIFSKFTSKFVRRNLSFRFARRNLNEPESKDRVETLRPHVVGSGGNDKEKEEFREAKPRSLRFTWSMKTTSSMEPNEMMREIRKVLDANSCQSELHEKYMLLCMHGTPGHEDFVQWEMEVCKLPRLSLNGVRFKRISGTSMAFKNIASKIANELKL
Leucine-rich repeat serine/threonine-protein kinase 2 (Homo sapiens), sequence (Q5S007 whole entry): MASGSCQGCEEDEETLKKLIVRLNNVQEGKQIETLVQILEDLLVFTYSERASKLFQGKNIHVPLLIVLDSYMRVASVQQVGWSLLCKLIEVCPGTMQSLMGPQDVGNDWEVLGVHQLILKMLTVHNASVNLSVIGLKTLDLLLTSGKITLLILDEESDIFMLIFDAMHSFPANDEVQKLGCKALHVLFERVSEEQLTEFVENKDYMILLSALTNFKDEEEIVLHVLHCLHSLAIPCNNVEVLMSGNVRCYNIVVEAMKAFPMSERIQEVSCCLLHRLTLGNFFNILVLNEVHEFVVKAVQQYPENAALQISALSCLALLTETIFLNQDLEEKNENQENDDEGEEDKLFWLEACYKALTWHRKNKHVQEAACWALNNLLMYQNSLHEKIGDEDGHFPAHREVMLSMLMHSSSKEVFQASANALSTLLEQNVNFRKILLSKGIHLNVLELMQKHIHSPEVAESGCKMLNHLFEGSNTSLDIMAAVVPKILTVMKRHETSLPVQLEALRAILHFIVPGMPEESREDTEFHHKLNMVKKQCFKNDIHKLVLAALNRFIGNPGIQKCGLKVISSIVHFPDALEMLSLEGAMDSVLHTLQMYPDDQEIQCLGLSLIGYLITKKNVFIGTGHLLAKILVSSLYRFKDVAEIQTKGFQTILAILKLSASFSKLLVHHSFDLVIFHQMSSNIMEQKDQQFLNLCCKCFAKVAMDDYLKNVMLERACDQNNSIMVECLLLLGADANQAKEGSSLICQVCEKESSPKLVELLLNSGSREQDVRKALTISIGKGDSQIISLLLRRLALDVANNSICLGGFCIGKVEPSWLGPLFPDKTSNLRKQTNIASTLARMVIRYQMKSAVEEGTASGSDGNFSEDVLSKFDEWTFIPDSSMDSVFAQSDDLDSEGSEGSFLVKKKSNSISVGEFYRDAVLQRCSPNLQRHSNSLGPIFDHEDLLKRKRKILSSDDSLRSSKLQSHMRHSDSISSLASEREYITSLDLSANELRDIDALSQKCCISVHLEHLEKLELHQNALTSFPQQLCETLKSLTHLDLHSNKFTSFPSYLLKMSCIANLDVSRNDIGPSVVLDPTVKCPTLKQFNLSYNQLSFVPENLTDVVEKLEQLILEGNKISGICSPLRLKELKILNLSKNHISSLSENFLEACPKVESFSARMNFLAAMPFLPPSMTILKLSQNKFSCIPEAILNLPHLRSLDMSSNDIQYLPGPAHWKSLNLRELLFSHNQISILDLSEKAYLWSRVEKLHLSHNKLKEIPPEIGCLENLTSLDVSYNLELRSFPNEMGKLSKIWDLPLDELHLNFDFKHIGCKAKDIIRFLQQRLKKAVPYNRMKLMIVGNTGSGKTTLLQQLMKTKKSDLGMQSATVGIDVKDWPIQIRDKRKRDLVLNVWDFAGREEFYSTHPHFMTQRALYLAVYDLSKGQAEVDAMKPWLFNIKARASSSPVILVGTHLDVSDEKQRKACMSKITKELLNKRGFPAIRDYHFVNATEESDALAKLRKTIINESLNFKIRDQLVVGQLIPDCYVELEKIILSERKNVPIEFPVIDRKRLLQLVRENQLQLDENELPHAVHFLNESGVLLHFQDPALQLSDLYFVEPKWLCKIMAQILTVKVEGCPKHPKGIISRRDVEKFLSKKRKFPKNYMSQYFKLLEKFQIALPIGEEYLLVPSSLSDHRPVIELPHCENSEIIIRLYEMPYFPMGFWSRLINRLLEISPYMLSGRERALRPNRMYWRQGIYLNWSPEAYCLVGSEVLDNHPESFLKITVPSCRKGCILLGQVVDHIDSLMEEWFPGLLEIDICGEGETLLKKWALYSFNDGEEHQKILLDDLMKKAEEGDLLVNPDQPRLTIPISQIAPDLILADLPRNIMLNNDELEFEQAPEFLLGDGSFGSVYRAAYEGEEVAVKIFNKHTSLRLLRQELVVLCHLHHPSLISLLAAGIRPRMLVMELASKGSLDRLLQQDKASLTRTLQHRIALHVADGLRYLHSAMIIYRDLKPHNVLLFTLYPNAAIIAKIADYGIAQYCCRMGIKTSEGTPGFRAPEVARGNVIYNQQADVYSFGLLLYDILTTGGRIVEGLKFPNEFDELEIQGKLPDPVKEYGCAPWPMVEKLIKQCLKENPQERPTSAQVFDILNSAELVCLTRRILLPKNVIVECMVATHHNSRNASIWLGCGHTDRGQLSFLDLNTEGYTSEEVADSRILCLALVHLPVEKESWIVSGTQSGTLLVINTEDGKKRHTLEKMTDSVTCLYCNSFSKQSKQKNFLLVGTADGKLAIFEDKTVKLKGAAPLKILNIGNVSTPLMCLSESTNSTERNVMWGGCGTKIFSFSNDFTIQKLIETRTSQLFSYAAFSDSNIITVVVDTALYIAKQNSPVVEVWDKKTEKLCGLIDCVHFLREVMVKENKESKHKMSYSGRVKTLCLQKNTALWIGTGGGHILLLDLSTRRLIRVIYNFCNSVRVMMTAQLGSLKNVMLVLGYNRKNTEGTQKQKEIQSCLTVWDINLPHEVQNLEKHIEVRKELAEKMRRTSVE

For `CN(C)C(=O)c1cc2cnc(Nc3ccc(NC(=O)CCCCCCCN=C=S)cc3)nc2n1C1CCCC1`, the inhibition – broadly, the change of the read-out against control, counted positive when it falls – is 98% in [1]; “Dose-dependent effect” in the test on NCI-H1299 [5]; 99% in test [7]; -3% in test [8]; 2% in test [9]; -10% in test [10]. In addition, the inhibition in [11] was 1%; in [12], 14%; in [13], -2%; in test [14], 40%; in test [15] it was 7%; in test [16], 7%. Also, the inhibition in [17] is 13%; in test [18], 25%; in test [19], 8%; in test [20] it was 9%; in test [22], 1%. For the same molecule, the inhibition at 10 µM in the test on NCI-H1299 [2] was determined as 98.7%. Further, in the test with MCF7, the IC50 (commonly the concentration at which inhibition is half-maximal) is 1.74 µM. In addition, the Activity in the test on A549 [3] was found to be 13.8%; with NCI-H1299 [4] it was 0.432%. For the same molecule, in the test with A549 [6], the outcome was Active. Further, the inhibition entry in test [21] is “Active”.
